Consider 8 compounds from ChEMBL document CHEMBL1821615 (J Med Chem, 2011).

The target in data set [1] is Sigma non-opioid intracellular receptor 1 (Cavia porcellus, UniProt Q60492). Nature of the data set: Displacement of [3H]-pentazocine from sigma 1 receptor from guinea pig brain membrane.
Data set [2] is described as follows: Displacement of [3H]-DTG from sigma 2 receptor from rat liver in presence of pantazocine.
Data set [3] is described as follows: Selectivity ratio of IC50 for guinea pig brain sigma 1 receptor to IC50 for rat liver sigma 2 receptor. Put shortly: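 Sigma-1 binding used (+)-[3H]-pentazocine (34 Ci/mmol); sigma-2 binding used [3H]-DTG (30 Ci/mmol), per the Matsumoto et al. method. IC50 taken from six to nine test concentrations in two or three experiments, each in duplicate.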
The test system of data set [4] is BXPC-3. Nature of the data set: Cytotoxicity against human BxPC3 cells during nonproliferating stage assessed as decreased cell death at 100 uM after 18 hrs by crystal violet staining. It is filed as functional, cell-based. Put shortly:
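BxPC3 cells seeded at increasing densities (1 × 10^5 to 9 × 10^5) 24 h before treatment with 100 µM sigma-2 agonist. After 18 h, washed, fixed in 4% paraformaldehyde 30 min at 37 °C, crystal violet stained 15 min at 37 °C, and imaged by densitometry. Viability given as percent density relative to DMSO-treated cells.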

Data set [5] has as its system BXPC-3. Nature of the data set: Drug uptake in human BxPC3 cells assessed as decrease drug uptake at 25 nM measured after 60 mins by flow cytometric analysis in presence of caveolin inhibitor Filipin 3. It counts as ADME, cell-based. Particulars: bxpc-3, 1 h. Put shortly: (§1)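 BxPC3 cells pretreated 60 min at 37 °C with phenylarsine oxide (10 µM; clathrin route) or Filipin III (5 µg/mL; caveolin route), or DMSO vehicle, then washed and resuspended in medium. Compound added at 25 nM; mean FL1 fluorescence read by flow cytometry in kinetic mode over 60 min, expressed as percent of maximum signal.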
A general note: A flow cytometer gives signals particle by particle.

In data set [6] the test system is BXPC-3. Briefly: Cellular uptake in human BxPC3 cells assessed as decrease drug uptake at 25 nM measured after 60 mins by flow cytometric analysis in presence of clathrin inhibitor phenylarsine oxide. It is filed as ADME, cell-based. The conditions noted are these: bxpc-3, 1 h. Put shortly:
as §1

The subject of data set [7] is BXPC-3. Briefly: Drug uptake in human BxPC3 cells assessed as decreased uptake at increasing cell density at 25 nM after 30 min by flow cytometric analysis. It is filed as ADME, cell-based. Particulars: bxpc-3, 0.5 h. The method in brief:
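BxPC3 cells seeded at increasing densities to give subconfluent (dividing) through confluent (quiescent) cultures. Next day, cells treated with compound at 25 nM for 30 min at 37 °C, and fluorescence intensity measured by flow cytometry.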

The source made the active and inactive calls. No cut-off for these calls is given here.

Sequence of Sigma non-opioid intracellular receptor 1 (Q60492 whole entry): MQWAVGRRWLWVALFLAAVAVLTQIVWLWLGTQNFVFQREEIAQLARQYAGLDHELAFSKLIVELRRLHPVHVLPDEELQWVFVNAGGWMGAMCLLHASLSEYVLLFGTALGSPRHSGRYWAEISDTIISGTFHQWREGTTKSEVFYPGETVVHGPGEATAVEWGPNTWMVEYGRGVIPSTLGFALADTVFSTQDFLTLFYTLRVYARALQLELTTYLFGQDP

The term Ki denotes a dissociation constant, usually derived from enzyme kinetics or from competition with a known ligand. Turning to `CN(C)c1cccc2c(S(=O)(=O)NCCOCCOc3cccc4c3CCCC4CCCN3CCN(C4CCCCC4)CC3)cccc12` (stereo not given), the inhibition constant (Ki) in data set [1] worked out at 0.0198 µM; in data set [2], 0.0257 µM.
For `COc1cccc2c1CCCC2CCCN1CCN(C2CCN(CCCCCCNc3ccc([N+](=O)[O-])c4nonc34)CC2)CC1` (stereo not given), the Ki was 2.57 µM in data set [1] and 1.72 µM in data set [2].
As to `CN(C)c1cccc2c(S(=O)(=O)NCCCCCCOc3cccc4c3CCCC4CCCN3CCN(C4CCCCC4)CC3)cccc12` (stereo not given), the Ki in data set [1] was determined as 0.00908 µM; in data set [2], 0.0208 µM.
For `COc1cccc2c1CCCC2CCCN1CCN(C2CCN(CCCCCCNS(=O)(=O)c3cccc4c(N(C)C)cccc34)CC2)CC1` (stereo not given), the Ki in data set [1] was over 5 µM; in data set [2], 5.02 µM.
`O=[N+]([O-])c1ccc(NCCOCCOc2cccc3c2CCCC3CCCN2CCN(C3CCCCC3)CC2)c2nonc12` (stereo not given): in data set [3], the Ratio Ki was determined as 2.5. For the same compound, the values for the inhibition constant (Ki) in data set [1] and in data set [2] were 0.0962 µM and 0.0393 µM, respectively.
With `COc1cccc2c1CCCC2CCCN1CCN(C2CCCCC2)CC1` (stereo not given), in data set [4], the outcome was inactive. Moreover, the inhibition constant (Ki) in data set [2] was 0.00068 µM.
With `Fc1cccc(F)c1[C@H]1CC[C@@H](N2CCN(C3CCCCC3)CC2)CC1`, the outcome in data set [4] was inactive.
As for `O=[N+]([O-])c1ccc(NCCCCCCOc2cccc3c2CCCC3CCCN2CCN(C3CCCCC3)CC2)c2nonc12` (stereo not given), in data set [3], the Ratio Ki amounted to 8. The Drug uptake in data set [5] is recorded as 50%; in data set [6], 69%; in data set [7] it was “Not Active”. For the same compound, the inhibitory constant (Ki) in data set [1] came to 0.0787 µM; in data set [2] it was 0.0108 µM.
